Measured values pooled from the literature.
Protocols differ between the studies behind these lines.
Cell line: U-87 MG
Effect on: cell growth or viability

Structure (SMILES) | assay | setting | quantity | value
Cn1nnc2c(Cl)ncn2c1=O | resazurin | 7 days | IC50 | 15 µM
Oc1c(C(c2ccc(F)cc2)N2CCCCC2)ccc2c1CCC2 (centres unmarked) | MTT | 30 µM | inhibition | 28%
Fc1ccc2[nH]cc(CNCC3(N4CCC(F)C4)COC3)c2c1 (centres unmarked) |  | 30 µM, 48 h | viability | 94.6%
Cn1nnc2c(-c3ccccc3)ncn2c1=O | resazurin | 7 days | IC50 | 9 µM
c1cc2c(cc1CNCC1(N3CCCC3)COC1)OCCO2 |  | 30 µM, 48 h | viability | 95.7%
Cc1ccc(C(=O)Nc2ccc(Oc3cc4cnn(C)c4cc3-c3cn[nH]c3)c(F)c2)c(=O)n1-c1ccc(F)cc1 | ATP luminescence |  | IC50 | 0.129 µM
Fc1ccc2c(CNCC3(N4CCC(F)C4)COC3)c[nH]c2c1 (centres unmarked) |  | 30 µM, 48 h | viability | 97.6%
Cn1nnc2c(C(N)=O)ncn2c1=O | MTT | 72 h | IC50 | 596 µM
c1cc2cc(CNCC3(N4CCCC4)COC3)ccc2[nH]1 |  | 30 µM, 48 h | viability | 98.6%
COc1cccc2c1C(=O)c1c(O)c3c(c(O)c1C2=O)C[C@@](O)(C(=O)CO)C[C@@H]3O[C@H]1C[C@H](N)[C@H](O)[C@H](C)O1 | WST-1 | 72 h | IC50 | 0.04 µM
Cc1cc(NC(=O)c2cccc3cc(-c4cccc5[nH]nc(N)c45)ccc23)ccc1F | CCK-8 | 72 h | IC50 | > 20 µM
Cn1nnc2c(C(N)=O)ncn2c1=O | resazurin | 7 days | IC50 | 51 µM
CC(C)C[C@H](NC(=O)[C@H](Cc1ccccc1)NC(=O)c1cnccn1)B(O)O | ATP luminescence |  | IC50 | 0.02 µM
FC1CCN(C2(CNCc3ccc(-c4ccccc4)o3)COC2)C1 (centres unmarked) |  | 30 µM, 48 h | viability | 46.6%
COc1cc(Nc2nccc(-c3cnn4nc(OC)ccc34)n2)cc(C(F)(F)F)c1 | ATP luminescence |  | IC50 | 0.84 µM
CCN(CC)C(=O)c1ncn2c(=O)n(C)nnc12 | resazurin | 7 days | IC50 | 80 µM
COc1cccc2c1C(=O)c1c(O)c3c(c(O)c1C2=O)C[C@@](O)(C(=O)CO)C[C@@H]3O[C@H]1C[C@H](N)[C@H](O)[C@H](C)O1 | SRB |  | IC50 | 0.1 µM
